{"source": "paper PMC6939458", "about": "(Cancer cell, 2019)", "key": {"[1]": {"system": "Rat1 fibroblasts (HO15.19, TGR.1)", "experiment": "Cell viability, Rat1 fibroblasts", "assay_type": "cell-based, rat", "details": "HO15.19 vs TGR.1", "outline": "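Myc-knockout HO15.19 and wild-type TGR.1 Rat-1 fibroblasts were kept in DMEM with 10% calf serum. They were seeded in 48-well plates at 1000 per well (HO15.19) or 3000 per well (TGR.1). After 2 to 7 days of treatment, viable cells were counted or MTS absorbance was read at 490 nm.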"}, "[2]": {"system": "MYC", "experiment": "Western blot of MYC protein level, stability and phosphorylation in cells", "assay_type": "cell-based, human", "outline": "(§1)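 PC3 cells, or PC3 stably expressing Flag-MYC, Flag-MYCT58A or Flag-MYCS62A (lentiviral, 1.5 μg/ml puromycin selection), were used. For stability, cells were pretreated 3 hr with compound or DMSO, then given cycloheximide and harvested at time points. MYC, pT58, pS62, GSK3β and pGSK3β S9 were detected by western blot over a time course. Band intensities were densitometrically quantified.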"}, "[3]": {"target": "MYC (Homo sapiens, UniProt P01106, T73A)", "sequence (P01106 16-454 T73A)": "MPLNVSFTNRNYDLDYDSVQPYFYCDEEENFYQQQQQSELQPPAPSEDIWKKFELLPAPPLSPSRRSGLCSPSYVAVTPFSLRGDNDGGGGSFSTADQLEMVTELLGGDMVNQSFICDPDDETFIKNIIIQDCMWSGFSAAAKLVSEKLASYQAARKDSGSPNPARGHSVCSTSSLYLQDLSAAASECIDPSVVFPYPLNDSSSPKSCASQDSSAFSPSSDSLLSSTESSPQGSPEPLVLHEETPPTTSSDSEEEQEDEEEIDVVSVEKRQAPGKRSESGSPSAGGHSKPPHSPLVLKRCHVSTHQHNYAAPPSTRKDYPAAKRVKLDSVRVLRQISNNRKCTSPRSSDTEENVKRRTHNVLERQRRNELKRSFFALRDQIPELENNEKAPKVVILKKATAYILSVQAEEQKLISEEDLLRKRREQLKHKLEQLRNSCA", "experiment": "Western blot of MYC protein level, stability and phosphorylation in cells", "assay_type": "cell-based", "details": "6 μM, PC3 cells expressing Flag-MYCT58A", "outline": "as §1"}, "[4]": {"target": "MYC (Homo sapiens, UniProt P01106)", "sequence (P01106 16-454)": "as the sequence (P01106 16-454 T73A) above, with A58T counted along it", "experiment": "Cellular thermal shift assay", "assay_type": "cell-based", "outline": "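PC3 cells (70–80% confluent; also PC3 stably expressing Flag-MYCT58A, puromycin 1.5 μg/ml selected) treated with test compound or DMSO for 30 min. Cells washed, resuspended in PBS with protease/phosphatase inhibitors plus the same compound dose, split into 7–10 aliquots (~1 million cells each), heated 2 min at graded temperatures, then 3 min room temperature. Lysates boiled 5 min at 90 °C; MYC quantified by Western blot densitometry to build melt curves.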"}, "[5]": {"system": "MYC transcriptional activity (E-box-luciferase)", "experiment": "E-box luciferase reporter assay in vitro", "assay_type": "cell-based", "outline": "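MycCaP cells stably carrying either MYC E-box-luciferase reporter or control mCherry-P2A-luciferase vector plated 10000 cells/well. Serial dilution of test compound added the next day; luminescence read by Steady-Glo after 4 hr treatment.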"}, "[6]": {"system": "MycCaP organoids and FVB mouse prostate organoids", "experiment": "Prostate organoid culture", "assay_type": "cell-based", "details": "4 days treatment", "outline": "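Prostate lobes from 8–10-week-old FVB males were minced and digested with collagenase in RPMI1640/10% FBS for 2 hr at 37 °C. Trypsin and DNase I followed, then a 40 μm strainer. Cells were plated on ultra-low-attachment plates: 5,000 normal cells or 1000 MycCaP cells per 100 μl, with media added at day 4. Organoids formed by day 7 (normal) or day 4 (MycCaP). They were pelleted, resuspended in media with compound or DMSO, and imaged in bright field 4 days after treatment.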"}, "[7]": {"target": "MYC/MAX interaction (Homo sapiens, UniProt P01106)", "sequence (P01106 16-454)": "as the sequence (P01106 16-454 T73A) above, with A58T counted along it", "experiment": "Co-immunoprecipitation and proximity ligation assay in PC3 cells", "assay_type": "cell-based", "details": "6 μM", "outline": "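For PLA, PC3 or PC3 T58A cells were grown in chamber slides and treated for 1 to 2 hr, then fixed in 4% PFA and permeabilised with 0.5% Triton-X. PLA signals per cell were counted by image analysis. For co-IP, cells were lysed in 20 mM Tris-HCl pH 8.0, 100 mM NaCl, 1 mM EDTA and 0.5% NP-40. Pellets were enzymatically sheared for 90 min at 4 °C and precipitates were analysed by western blot.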"}, "[8]": {"system": "MycCaP tumor allografts", "experiment": "MycCaP allograft/xenograft mouse model", "assay_type": "in vivo", "outline": "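Male FVB (allograft) or NSG (xenograft) mice, 6–8 weeks, ~25 g, acclimated >4 days. Injected s.c. in flanks with 1 × 10⁶ MycCaP E-box-luciferase cells in 100 μl Matrigel. Tumors followed by caliper ((length × width × width)/2) and by bioluminescent imaging after i.p. substrate injection. Body weight recorded. Tumor tissue assessed by H&E and immunofluorescence for Ki67, MYC pT58 and PD-L1.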"}, "[9]": {"target": "MYC353–439 (Homo sapiens, UniProt P01106)", "sequence (P01106 368-454)": "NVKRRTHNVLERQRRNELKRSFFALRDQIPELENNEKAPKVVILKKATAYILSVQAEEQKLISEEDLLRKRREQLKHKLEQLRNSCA", "experiment": "Fluorescence polarization competition assay against 10074-G5", "assay_type": "binding"}, "[10]": {"system": "468 kinases, including GSK3β", "experiment": "KINOMEscan kinome screen", "assay_type": "binding", "details": "6 μM"}, "[11]": {"system": "phosphatase inhibition screening panel", "experiment": "Phosphatase inhibition screening panel", "assay_type": "biochemical", "details": "10-dose 3-fold serial dilutions starting at 100 μM", "outline": "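Run in 10-dose IC₅₀ mode, each compound tested singly, with a PTP1B inhibitor as control compound.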"}, "[12]": {"system": "MYC-dependent cancer cells", "experiment": "Cell viability, MYC-dependent cancer cells", "assay_type": "cell-based", "details": "MycCaP, LNCaP, PC3, MV4–11, HL-60, P493–6, SK-N-B2; 5 days", "outline": "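Cells were seeded at 1000 to 5000 per well in 96-well plates, depending on cell type. Viable cells were counted, or MTS absorbance was read at 490 nm, 2 to 7 days after treatment. MycCaP, PC3, LNCaP and P493–6 were grown in RPMI1640, SK-N-BE(2) in F12 and MV411 in IMDM, each with 10% heat-inactivated FBS and 1% penicillin-streptomycin.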"}, "[13]": {"system": "MycCaP cells", "experiment": "Caspase-3 and immunogenic cell death assays in MycCaP cells", "assay_type": "cell-based, mouse", "outline": "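MycCaP cells exposed to 4 μM test compound for 72 hr; supernatants collected. Secreted ATP read by bioluminescent kit and HMGB1 by ELISA, with cell counts taken for quantification. Surface calreticulin: cells stained with rabbit anti-calreticulin (1:1000, 60 min), then Alexa Fluor 488 anti-rabbit (1 μg/ml), read by flow cytometry.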"}, "[14]": {"system": "γ-H2AX", "experiment": "γ-H2AX staining", "assay_type": "cell-based, human", "details": "10 μM, 24-hour treatment", "outline": "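PC3 cells were fixed in 4% PFA and permeabilised with 0.5% Triton-X. They were then stained with anti-phospho-histone H2A.X (Ser139) antibody at 1:1000.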"}, "[15]": {"details": "MycCaP E-box-Luc allografts, i.p."}, "[16]": {"details": "MycCaP tumor tissue after treatment"}, "[17]": {"details": "MycCaP tumors post-361 treatment"}}}
{"molecule": "Cn1nc(C(F)(F)F)cc1-c1ccc(OCc2ccc(Cl)cc2)c(-c2cc(C(F)(F)F)cc(C(F)(F)F)c2)c1O", "note": "[Compound 361, 6-((4-chlorobenzyl)oxy)-3-(1-methyl-3-(trifluoromethyl)-1H-pyrazol-5-yl)-3’,5’-bis(trifluoromethyl)-[1,1’-biphenyl]-2-ol]", "values": [{"measurement": "sensitivity of Myc knockout versus wild-type fibroblasts", "setting": "[1]", "result": "more resistant"}, {"measurement": "phosphorylation of β-Catenin at S33/37/T41", "setting": "[2]", "result": "did not affect"}, {"measurement": "MYC T58 and S62 phosphorylation", "setting": "[2]; 6 μM, PC3 cells", "result": "selectively increased T58 but not S62 phosphorylation"}, {"measurement": "regulatory GSK3β S9 phosphorylation", "setting": "[2]; PC3 cells", "result": "did not affect"}, {"measurement": "MYC, MYCN and MAX protein levels", "setting": "[2]; multiple cell lines expressing MYC and MYCN", "result": "reduction in MYC and MYCN, but not MAX, protein levels"}, {"measurement": "degradation of MYCT58A mutant", "setting": "[3]", "result": "not readily degraded"}, {"measurement": "interaction with MYCT58A by CETSA", "setting": "[4]; 6 μM, MYCT58A-expressing PC3 cells", "result": "can interact"}, {"measurement": "thermal stability of MYC protein (CETSA)", "setting": "[4]; PC3 cells, 30 min, 361 4–10 μM, G5 15–60 μM, 360 6 μM", "result": "significant thermal destabilization"}, {"measurement": "E-box-luciferase versus CMV-luciferase activity in vitro", "setting": "[5]", "result": "selectively inhibited E-box-luciferase but not CMV-luciferase activity"}, {"measurement": "sensitivity of MycCaP versus normal prostate organoids", "setting": "[6]", "result": "more sensitive"}, {"measurement": "MYCT58A/MAX interactions (PLA)", "setting": "[7]; MYCT58A-expressing PC3 cells", "result": "disrupted"}, {"measurement": "MYC/MAX interaction by co-IP and PLA", "setting": "[7]; PC3 cells, 1 hr", "result": "disruption of the MYC/MAX interaction"}, {"measurement": "tumor inhibitory effect, FVB versus NSG mice", "setting": "[8]; 50 mg/kg/day for 4 days", "result": "stronger tumor inhibitory effect in immunocompetent FVB mice"}, {"measurement": "tumor immune cells by flow cytometry", "setting": "[8]; 50 mg/kg/day, 2 days on/2 days off for 2 rounds", "result": "an increase in CD3^+CD4^+ and CD3^+CD8^+ T cells, IFNγ-expressing CD4^+ and CD8^+ T cells, TNFα-expressing CD8^+ cells, dendritic cells and NK cells"}, {"measurement": "body weight", "setting": "[8]; 70 mg/kg/day", "result": "without additional loss in mouse body weight"}, {"measurement": "body weight loss", "setting": "[8]; 100 mg/kg/day, average", "result": 10, "unit": "%"}, {"measurement": "tumor growth, combination with anti-PD1", "setting": "[8]; 361 50 mg/kg/day 2 days then anti-PD1 100 μg/d 2 days, 4 cycles", "result": "synergistic suppression of tumor growth"}, {"measurement": "tumor growth", "setting": "[8]; FVB mice, established MycCaP allografts, 100 mg/kg/day", "result": "induced tumor regression"}, {"measurement": "E-box luciferase activity in vivo", "setting": "[8]; [15]", "result": "significantly reduced"}, {"measurement": "tumor size, rapid in vivo screen", "setting": "[8]; [15]", "result": "significantly reduced"}, {"measurement": "Ki67 proliferation marker in tumor tissues", "setting": "[8]; [16]", "result": "decreased"}, {"measurement": "MYC pT58 level in tumor tissues", "setting": "[8]; [16]", "result": "increased"}, {"measurement": "PD-L1 expression on tumor cells", "setting": "[8]; [17]", "result": "upregulation of PD-L1 expression"}, {"measurement": "tumor infiltration of CD3+ T cells", "setting": "[8]; [17]", "result": "enhanced tumor infiltration of CD3^+ T cells"}, {"measurement": "tolerability", "setting": "[8]; combination study dose, 50 mg/kg/day 2 days on/off", "result": "well-tolerated"}, {"measurement": "tumor growth", "setting": "[8]; treatment re-started at 70 mg/kg/day", "result": "effective in controlling tumor growth"}, {"measurement": "Kd", "setting": "[9]", "result": 3.2, "unit": "µM"}, {"measurement": "kinome screen result", "setting": "[10]", "result": "negative"}, {"measurement": "phosphatase inhibition screening panel result", "setting": "[11]", "result": "negative"}, {"measurement": "IC50s, cell viability", "setting": "[12]", "result": "low micromolar"}, {"measurement": "markers of immunogenic cell death", "setting": "[13]; 4 μM, 72 hr", "result": "significant upregulation of cell surface calreticulin expression, and release of HMGB1 and ATP"}, {"measurement": "cancer cell death, caspase-3", "setting": "[13]; 6 μM", "result": "induces cancer cell death with activated caspase-3 expression"}, {"measurement": "induction of γ-H2AX", "setting": "[14]", "result": "did not observe induction"}]}
